Data set [1] deals with Trichophyton mentagrophytes. In words: Antifungal activity against Trichophyton mentagrophytes ATCC 9972 after 48 hrs. The data set is classed as functional. To be noted: ATCC 9972, 48 h. A digest of the protocol:
(§1)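 Dermatophytes were tested by CLSI M38-A microdilution in MOPS-buffered RPMI 1640 at pH 7.0. Inoculum is 10³ CFU/mL, with two-fold serial compound dilutions and final DMSO ≤1%. Trays are kept at 28–30 °C in a moist, dark chamber. MIC is the lowest concentration with total growth inhibition, read visually when control growth allows.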

A further data set deals with Candida albicans. In words: Antifungal activity against Candida albicans ATCC 10231 after 48 hrs. The note with it: ATCC 10231, 48 h. The data set is classed as functional. A digest of the protocol:
(§2)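 CLSI M27-A2 broth microdilution in RPMI 1640 buffered to pH 7.0 with MOPS. Inoculum is 10³ CFU/mL from Sabouraud-grown yeasts. Compound is two-fold serially diluted, final DMSO ≤1%. Incubated at 35 °C in a moist, dark chamber and read visually at 48 h. MIC is the lowest concentration giving total growth inhibition.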

Another data set has as its system Nannizzia gypsea. Put plainly: Antifungal activity against Microsporum gypseum C 115 after 48 hrs. In kind it is functional. To be noted: C 115, 48 h. A digest of the protocol:
as §1

For another data set, the system named is Aspergillus niger. Put plainly: Antifungal activity against Aspergillus niger ATCC 9029 after 48 hrs. The data set is classed as functional. To be noted: ATCC 9029, 48 h. A digest of the protocol:
(§3)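 Aspergillus spp. were tested by CLSI M38-A broth microdilution in RPMI 1640 with MOPS at pH 7.0. Spore inoculum is 10³ CFU/mL, with two-fold compound dilutions and final DMSO ≤1%. Incubated at 35 °C in a moist, dark chamber. MIC is read visually as total growth inhibition, at a time set by growth of the control fungus.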

The subject of the next data set is Aspergillus fumigatus. Put plainly: Antifungal activity against Aspergillus fumigatus ATCC 26934 after 48 hrs. The data set is classed as functional. The note with it: ATCC 26934, 48 h. A digest of the protocol: as §3
A further data set has as its system Trichophyton rubrum. Put plainly: Antifungal activity against Trichophyton rubrum C 113 after 48 hrs. The data set is classed as functional. The note with it: C 113, 48 h. A digest of the protocol:
as §1

The test system of the next data set is Saccharomyces cerevisiae. In words: Antifungal activity against Saccharomyces cerevisiae ATCC 9763 after 48 hrs. The data set is classed as functional. The note with it: ATCC 9763, 48 h. A digest of the protocol: as §2
In data set [2] the test system is Trypanosoma cruzi. In words: Antitrypanosomal activity against Trypanosoma cruzi Tulahuen 2 at 25 uM. In kind it is functional. In outline:
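Tulahuen 2 epimastigotes (8 × 10⁶ cells/mL, 28 °C, BHI-tryptose with 5% FBS) were exposed to a single drug concentration, with final DMSO ≤0.4% and a vehicle control. Percent growth inhibition = {1 − [(Ap − A0p)/(Ac − A0c)]} × 100, using A600 of drug and control cultures at day 0 and day 5.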

In another data set the test system is Cryptococcus neoformans. In words: Antifungal activity against Cryptococcus neoformans ATCC 32264 after 48 hrs. In kind it is functional. In outline:
as §2

A further data set relates to Candida tropicalis. Put plainly: Antifungal activity against Candida tropicalis C 131 2000 after 48 hrs. The data set is classed as functional. In outline: as §2
The test system of another data set is Aspergillus flavus. In words: Antifungal activity against Aspergillus flavus ATCC 9170 after 48 hrs. The note with it: ATCC 9170, 48 h. In kind it is functional. A digest of the protocol:
as §3

Data set [3] relates to Trypanosoma cruzi. Put plainly: Antitrypanosomal activity against Trypanosoma cruzi Tulahuen 2. The data set is classed as functional. The note with it: read-out: ID50 (the source's name). In outline:
(§4)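 Epimastigotes were grown at 28 °C in BHI-tryptose with 5% FBS. Stationary-phase parasites are inoculated at 8 × 10⁶ cells/mL into medium containing increasing drug concentrations from DMSO stock (final DMSO ≤0.4%; vehicle control). Growth is followed by A600. ID50 is the concentration that halves the day-5 absorbance ratio relative to control.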

A short description of data set [4]: Cytotoxicity against mouse J774 cells after 48 hrs by MTT assay. In kind it is cell-based. The note with it: read-out: ID50. In outline: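 J-774 macrophages were seeded at 1 × 10⁵ cells/well in RPMI 1640 with 20% heat-inactivated FCS and left to attach for 48 h at 37 °C in 5% CO₂. Cells were then exposed to compounds for 48 h. MTT was added at 0.4 mg/mL final, formazan was dissolved in DMSO, and A595 was read. ID50 is the concentration cutting control absorbance by 50%, averaged over three experiments.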

Data set [5] has as its system Trypanosoma cruzi. In words: Antitrypanosomal activity against Trypanosoma cruzi CL Brener. In kind it is functional. The note with it: read-out: ID50 (the source's name). In outline:
as §4

Data set [6] can be described thus: Selectivity index, ratio of ID50 for mouse J774 cells to ID50 for Trypanosoma cruzi Tulahuen 2. The data set is classed as toxicity, cell-based. The note with it: J774 cells versus Trypanosoma cruzi Tulahuen 2. In outline: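 Selectivity index is the ID50 in J-774 macrophages (48 h MTT) divided by the ID50 against Tulahuen 2 epimastigotes (day-5 A600 growth).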

Where [7] appears, read: Cryptococcus neoformans, ATCC 32264, 48 h, read-out: MIC.
Setting [8] is: Candida tropicalis, C 131 2000, 48 h, read-out: MIC.
[9] abbreviates: Cryptococcus neoformans, ATCC 32264, 48 h.

This is an account of results in ChEMBL document CHEMBL1165856, “Naftifine-analogues as anti-Trypanosoma cruzi agents” (Eur J Med Chem, 2010).

Structures are written as SMILES. ≈ marks a conversion by molar mass, not a printed value. Where “and” joins values, the source holds several entries; their conditions need not be identical. Equal values may be shown once. A value given as a limit tells only on which side of the number the result lay.

In the case of `C=CCNC(=S)N/N=C/c1ccc2no[n+]([O-])c2c1`, the MIC (in [1]; in the data set on Candida albicans; in the data set with Nannizzia gypsea; with Aspergillus niger; in the data set on Aspergillus fumigatus; in the data set on Trichophyton rubrum) was over 250 µg/mL in each case. The MIC against Saccharomyces cerevisiae, in the data set on Cryptococcus neoformans (setting [7]), with Candida tropicalis (setting [8]) and against Aspergillus flavus was over 250 µg/mL in each case. Besides, in the data set with Trypanosoma cruzi [2], the inhibition (in general, the drop in the measured response relative to a control, in per cent) at 25 µM was determined as 33%.

`N#Cc1c2ccccc2[n+]([O-])n1C/C=C/c1ccccc1`: the MFC (in [1]; in the data set on Nannizzia gypsea; with Trichophyton rubrum) was 125 µg/mL (≈ 454 µM) in each case. For the same compound, the MIC – broadly, the lowest concentration found to suppress growth – is 62.5 µg/mL (≈ 227 µM) in [1]; over 250 µg/mL against Candida albicans; 62.5 µg/mL (≈ 227 µM) against Nannizzia gypsea; over 250 µg/mL with Aspergillus niger; over 250 µg/mL in the data set on Aspergillus fumigatus; 62.5 µg/mL (≈ 227 µM) in the data set on Trichophyton rubrum. Further, the MIC against Saccharomyces cerevisiae, in the data set on Cryptococcus neoformans (setting [7]), in the data set with Candida tropicalis (setting [8]) and against Aspergillus flavus was over 250 µg/mL throughout. For the same compound, the inhibition at 25 µM with Trypanosoma cruzi [2] is 28%.

Consider `COc1nn(CCOCCN2CCN(C/C=C/c3ccccc3)CC2)c2ccc([N+](=O)[O-])cc12`, for which the MFC (commonly the smallest concentration meeting the test's criterion for killing the fungus) in data set [1] worked out at 125 µg/mL (≈ 268 µM); against Candida albicans, 125 µg/mL (≈ 268 µM); with Nannizzia gypsea, 125 µg/mL (≈ 268 µM); against Trichophyton rubrum it was 125 µg/mL (≈ 268 µM); in the data set with Saccharomyces cerevisiae, 62.5 µg/mL (≈ 134 µM); against Cryptococcus neoformans (setting [9]) it was 62.5 µg/mL (≈ 134 µM). For the same compound, the MIC in [1] is 62.5 µg/mL (≈ 134 µM); in the data set with Candida albicans it was 125 µg/mL (≈ 268 µM); against Nannizzia gypsea, 62.5 µg/mL (≈ 134 µM); against Aspergillus niger, over 250 µg/mL; against Aspergillus fumigatus, over 250 µg/mL; against Trichophyton rubrum, 62.5 µg/mL (≈ 134 µM). The MIC is 62.5 µg/mL (≈ 134 µM) in the data set on Saccharomyces cerevisiae; 62.5 µg/mL (≈ 134 µM) in the data set on Cryptococcus neoformans (setting [7]); 125 µg/mL (≈ 268 µM) in the data set on Candida tropicalis; 125 µg/mL (≈ 268 µM) in the data set with Candida tropicalis (setting [8]); over 250 µg/mL in the data set on Aspergillus flavus. In addition, the IC50 in the data set on Trypanosoma cruzi [3] was found to be 3.8 µM; in the data set on Trypanosoma cruzi [5], 7.9 µM. Moreover, the CC50 at 48 h in data set [4] is under 100 µM. Also, the selectivity ratio in data set [6] is under 26.3.

Take `CN(C/C=C/c1ccccc1)Cc1ccc2no[n+]([O-])c2c1`: the results for the IC50 in the data set with Trypanosoma cruzi [3] and in the data set on Trypanosoma cruzi [5] were 22.6 µM and 16.9 µM, respectively. For the same compound, in [4], the CC50 at 48 h was under 100 µM. Further, in [6], the selectivity ratio is under 4.4.

Take `C=CCNC(=S)N/N=C/c1ccc2c(c1)[n+]([O-])c(C(=O)Nc1ccccc1)c(C)[n+]2[O-]`: the MFC in data set [1] is 250 µg/mL (≈ 573 µM); in the data set with Nannizzia gypsea, 250 µg/mL (≈ 573 µM); in the data set with Trichophyton rubrum, 250 µg/mL (≈ 573 µM); against Cryptococcus neoformans (setting [9]) it was over 250 µg/mL. Further, the MIC in [1] is 250 µg/mL (≈ 573 µM); with Candida albicans, over 250 µg/mL; with Nannizzia gypsea, 250 µg/mL (≈ 573 µM); against Aspergillus niger, over 250 µg/mL; in the data set with Aspergillus fumigatus it was over 250 µg/mL; in the data set on Trichophyton rubrum, 250 µg/mL (≈ 573 µM). The MIC is over 250 µg/mL against Saccharomyces cerevisiae, 250 µg/mL (≈ 573 µM) in the data set with Cryptococcus neoformans (setting [7]), over 250 µg/mL in the data set on Candida tropicalis (setting [8]) and over 250 µg/mL in the data set with Aspergillus flavus. The same compound registered an inhibition at 25 µM with Trypanosoma cruzi [2] of 0%.

As to `O=[N+]([O-])c1ccc2c(c1)c(OCc1ccccc1)nn2CCCCCN1CCN(C/C=C/c2ccccc2)CC1`, the MFC (in data set [1]; in the data set on Nannizzia gypsea; with Trichophyton rubrum) was 125 µg/mL (≈ 232 µM) in each case. In addition, the MIC in [1] was 62.5 µg/mL (≈ 116 µM); with Candida albicans it was over 250 µg/mL; in the data set on Nannizzia gypsea, 62.5 µg/mL (≈ 116 µM); against Aspergillus niger, over 250 µg/mL; against Aspergillus fumigatus, over 250 µg/mL; against Trichophyton rubrum, 62.5 µg/mL (≈ 116 µM). For the same compound, the MIC against Saccharomyces cerevisiae is over 250 µg/mL; with Cryptococcus neoformans, 62.5 µg/mL and 31.2 µg/mL; with Candida tropicalis (setting [8]) it was over 250 µg/mL; against Aspergillus flavus, over 250 µg/mL. The IC50 in the data set with Trypanosoma cruzi [3] stood at 10.6 µM; in the data set with Trypanosoma cruzi [5] it was 4.5 µM. For the same compound, the CC50 at 48 h in data set [4] is under 100 µM. Also, the selectivity ratio in data set [6] is under 9.4.

With `C=CCNC(=S)N/N=C/c1ccc2c(c1)[n+]([O-])c(C)c(C)[n+]2[O-]`, the MIC (in [1]; against Candida albicans; with Nannizzia gypsea; against Aspergillus niger; against Aspergillus fumigatus; against Trichophyton rubrum) was over 250 µg/mL throughout. In addition, the MIC against Saccharomyces cerevisiae, with Cryptococcus neoformans (setting [7]), with Candida tropicalis (setting [8]) and with Aspergillus flavus was over 250 µg/mL each time. In the data set on Trypanosoma cruzi [2], this compound yielded an inhibition at 25 µM of 21%.

For the compound `C=CCNC(=S)N/N=C/c1ccc2c(c1)[n+]([O-])c(C#N)c(N)[n+]2[O-]`, the MIC (in data set [1]; in the data set on Candida albicans; in the data set on Nannizzia gypsea; with Aspergillus niger; against Aspergillus fumigatus; with Trichophyton rubrum) was over 250 µg/mL each time. In addition, the MIC against Saccharomyces cerevisiae, with Cryptococcus neoformans (setting [7]), in the data set on Candida tropicalis (setting [8]) and in the data set on Aspergillus flavus was over 250 µg/mL each time. The inhibition at 25 µM with Trypanosoma cruzi [2] amounted to 6%.
